Activity calls are given as the source filed them. The rule behind the calls is not given here.
Key:
PC-12 [1] = assay: Cytotoxicity against rat PC12 cells assessed as decrease in cell viability at 20 uM after 24 hrs by MTT assay; type: cell-based; conditions: pc-12, 24 h
Method in brief: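 PC12 cells grown in DMEM with 10% FBS at 37 °C and 5% CO2, seeded at 10 000 cells/well and cultured 24 h. Compound added at 20 μM without glutamate (DMSO stock at 1000× final). Then MTT (5 mg/mL stock) added for 4 h at 37 °C, formazan dissolved in DMSO, and A570 read. Viability given as % of untreated control.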

PC-12 [2] = assay: cells; conditions: Rattus norvegicus, PC-12, 24 h
PC-12 [3] = assay: Neuroprotective activity against 12.5 mM glutamate-induced toxicity in rat PC12 cells assessed as cell viability at 10 uM after 24 hrs by MTT assay; type: functional, cell-based
Method in brief: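 Concentration-response run in PC12 cells co-exposed 24 h to 12.5 mM glutamate and compound at 0.1, 1, 5, 10, 15 or 20 μM. Viability by MTT (4 h at 37 °C, formazan in DMSO, A570), relative to untreated control; mean ± SD, n = 6.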

PC-12 [4] = assay: Induction of apoptosis in rat PC12 cells assessed as early apoptotic cells at 10 uM after 24 hrs by Annexin V-FITC/propidium iodide staining based flow cytometry (reference value: 1.04%); type: cell-based; conditions: pc-12, 24 h
PC-12 [5] = assay: Neuroprotective activity against 12.5 mM glutamate-induced apoptosis in rat PC12 cells assessed as decrease in caspase 3 level after 24 hrs by chemiluminescence based Western blot analysis; type: functional, cell-based
Method in brief: (§1)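 PC12 cells exposed 24 h to compound at 0.1, 1 or 10 μM, with or without 12.5 mM glutamate. Protein extracted in lysis buffer and quantified by BCA. Equal amounts run on 12% SDS-PAGE, blotted to nitrocellulose, blocked in 5% nonfat milk, then primary antibodies overnight at 4 °C and HRP secondaries. Cytochrome c measured in the cytosolic fraction. Mean ± SD, n = 3.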

PC-12 [6] = assay: Neuroprotective activity against 12.5 mM glutamate-induced apoptosis in rat PC12 cells assessed as decrease in caspase 9 level after 24 hrs by chemiluminescence based Western blot analysis; type: functional, cell-based; method in brief: as §1
PC-12 [7] = assay: Neuroprotective activity against 12.5 mM glutamate-induced apoptosis in rat PC12 cells assessed as decrease in Bax level at 0.1 to 10 uM after 24 hrs by chemiluminescence based Western blot analysis; type: functional, cell-based; method in brief: as §1
PC-12 [8] = assay: Neuroprotective activity against 12.5 mM glutamate-induced apoptosis in rat PC12 cells assessed as late apoptotic cells at 10 uM after 24 hrs by Annexin V-FITC/propidium iodide staining based flow cytometry (reference value: 45.53%); type: functional
PC-12 [9] = assay: Neuroprotective activity against 12.5 mM glutamate-induced apoptosis in rat PC12 cells assessed as early apoptotic cells at 0.1 uM after 24 hrs by Annexin V-FITC/propidium iodide staining based flow cytometry (reference value: 1.04%); type: functional
PC-12 [10] = assay: Neuroprotective activity against 12.5 mM glutamate-induced apoptosis in rat PC12 cells assessed as late apoptotic cells at 1 uM after 24 hrs by Annexin V-FITC/propidium iodide staining based flow cytometry (reference value: 45.53%); type: functional
PC-12 [11] = assay: Neuroprotective activity against 12.5 mM glutamate-induced toxicity in rat PC12 cells assessed as cell viability at 0.1 uM after 24 hrs by MTT assay
PC-12 [12] = assay: Neuroprotective activity against 12.5 mM glutamate-induced apoptosis in rat PC12 cells assessed as late apoptotic cells at 0.1 uM after 24 hrs by Annexin V-FITC/propidium iodide staining based flow cytometry (reference value: 45.53%); type: functional
PC-12 [13] = assay: Induction of apoptosis in rat PC12 cells assessed as late apoptotic cells at 10 uM after 24 hrs by Annexin V-FITC/propidium iodide staining based flow cytometry (reference value: 45.53%); type: cell-based; conditions: pc-12, 24 h
PC-12 [14] = assay: Neuroprotective activity against 12.5 mM glutamate-induced apoptosis in rat PC12 cells assessed as increase in Bcl-2 level at 0.1 to 10 uM after 24 hrs by chemiluminescence based Western blot analysis; type: functional, cell-based; method in brief: as §1
PC-12 [15] = assay: Neuroprotective activity against 12.5 mM glutamate-induced apoptosis in rat PC12 cells assessed as early apoptotic cells at 1 uM after 24 hrs by Annexin V-FITC/propidium iodide staining based flow cytometry (reference value: 1.04%); type: functional
PC-12 [16] = assay: Neuroprotective activity against 12.5 mM glutamate-induced apoptosis in rat PC12 cells assessed as early apoptotic cells at 10 uM after 24 hrs by Annexin V-FITC/propidium iodide staining based flow cytometry (reference value: 1.04%); type: functional
PC-12 [17] = assay: Neuroprotective activity against 12.5 mM glutamate-induced apoptosis in rat PC12 cells assessed as decrease in cytochrome c level at 0.1 to 10 uM after 24 hrs by chemiluminescence based Western blot analysis; type: functional, cell-based; method in brief: as §1

| Structure (SMILES) | Activity (PC-12 [1]) | EC50 (PC-12 [2]) | Activity (PC-12 [3]) | also measured |
| --- | --- | --- | --- | --- |
| CCCCCCCCC/C=C/CC/C=C/[C@@H](O)[C@H](CO[C@@H]1O[C@H](CO)[C@@H](O)[C@H](O)[C@H]1O)NC(=O)[C@H](O)CCCCCCCCCCCCCCCCCC | Non-Toxic | 12.4 µM | Active |  |
| CCCCCCCCC/C=C/CC/C=C/[C@@H](O)[C@H](CO[C@@H]1O[C@H](CO)[C@@H](O)[C@H](O)[C@H]1O)NC(=O)[C@H](O)CCCCCCCCCCCCCCCC | Non-Toxic | 22.2 µM | Active |  |
| CCCCCCCCC/C=C/CC/C=C/[C@@H](O)[C@H](CO[C@@H]1O[C@H](CO)[C@@H](O)[C@H](O)[C@H]1O)NC(=O)[C@H](O)CCCCCCCCCCCCCCCCCCCC | Non-Toxic | 6.9 µM | Active |  |
| CCCCCCCCC/C=C\CC/C=C/[C@@H](O)[C@H](CO[C@@H]1O[C@H](CO)[C@@H](O)[C@H](O)[C@H]1O)NC(=O)[C@H](O)CCCCCCCCCCCCCCCC | Non-Toxic | 20.1 µM | Active |  |
| CCCCCCCCC/C=C\CC/C=C/[C@@H](O)[C@H](CO[C@@H]1O[C@H](CO)[C@@H](O)[C@H](O)[C@H]1O)NC(=O)[C@H](O)CCCCCCCCCCCCCCCCCCC | Non-Toxic | 8.9 µM | Active |  |
| CCCCCCCCC/C=C\CC/C=C/[C@@H](O)[C@H](CO[C@@H]1O[C@H](CO)[C@@H](O)[C@H](O)[C@H]1O)NC(=O)[C@H](O)CCCCCCCCCCCCCCCCCC | Non-Toxic | 12 µM | Active |  |
| CCCCCCCCC/C=C/CC/C=C/[C@@H](O)[C@H](CO[C@@H]1O[C@H](CO)[C@@H](O)[C@H](O)[C@H]1O)NC(=O)[C@H](O)CCCCCCCCCCCCCC | Non-Toxic | 29.7 µM | Active |  |
| CCCCCCCCC/C=C/CC/C=C/[C@@H](O)[C@H](CO[C@@H]1O[C@H](CO)[C@@H](O)[C@H](O)[C@H]1O)NC(=O)[C@H](O)CCCCCCCCCCCCCCCCCCC | Non-Toxic | 8.8 µM | Active |  |
| CCCCCCCCC/C=C\CC/C=C/[C@@H](O)[C@H](CO[C@@H]1O[C@H](CO)[C@@H](O)[C@H](O)[C@H]1O)NC(=O)[C@H](O)CCCCCCCCCCCCCCCCCCCC | Non-Toxic | 6.5 µM | Active |  |
| CCCCCCCCC/C=C\CC/C=C/[C@@H](O)[C@H](CO[C@@H]1O[C@H](CO)[C@@H](O)[C@H](O)[C@H]1O)NC(=O)[C@H](O)CCCCCCCCCCCCCCCCCCCCCC | Non-Toxic | 2.5 µM | Active | Activity (PC-12 [4]): 0.62%; Activity (PC-12 [5]): Dose-dependent effect; Activity (PC-12 [6]): Dose-dependent effect; Activity (PC-12 [7]): Active; Activity (PC-12 [8]): 2.11%; Activity (PC-12 [9]): 1.79%; Activity (PC-12 [10]): 22.38%; Activity (PC-12 [11]): Active; Activity (PC-12 [12]): 30.63%; Activity (PC-12 [13]): 1.49%; Activity (PC-12 [14]): Active; Activity (PC-12 [15]): 1.2%; Activity (PC-12 [16]): 1.02%; Activity (PC-12 [17]): Active |
| CC1=NN(c2ccccc2)C(=O)C1 [EDARAVONE] |  | 9.2 µM |  |  |
| CCCCCCCCC/C=C/CC/C=C/[C@@H](O)[C@H](CO[C@@H]1O[C@H](CO)[C@@H](O)[C@H](O)[C@H]1O)NC(=O)[C@H](O)CCCCCCCCCCCCCCCCCCCCCC | Non-Toxic | 2.7 µM | Active |  |
| CCCCCCCCC/C=C\CC/C=C/[C@@H](O)[C@H](CO[C@@H]1O[C@H](CO)[C@@H](O)[C@H](O)[C@H]1O)NC(=O)[C@H](O)CCCCCCCCCCCCCC | Non-Toxic | 27.1 µM | Active |  |
| CCCCCCCCC/C=C\CCC[C@@H](O)[C@@H](O)[C@H](CO[C@@H]1O[C@H](CO)[C@@H](O)[C@H](O)[C@H]1O)NC(=O)[C@H](O)CCCCCCCCCCCCCCCCCCCC | Non-Toxic | 6.6 µM | Active |  |

Source: ChEMBL document CHEMBL4190188, “Neuroprotective Activity of Cerebrosides from Typhonium giganteum by Regulating Caspase-3 and Bax/Bcl-2 Signaling Pathways in PC12 Cells” (J Nat Prod, 2017)
